Legend:
[1] = molecular target: T1, Prostaglandin D2 receptor (Mus musculus, UniProt P70263); experiment: Antagonist activity at mouse prostanoid DP receptor expressed in CHO cells assessed as inhibition of PGD2-induced intracellular cAMP production; type: functional, cell-based
T1 sequence (P70263 whole entry): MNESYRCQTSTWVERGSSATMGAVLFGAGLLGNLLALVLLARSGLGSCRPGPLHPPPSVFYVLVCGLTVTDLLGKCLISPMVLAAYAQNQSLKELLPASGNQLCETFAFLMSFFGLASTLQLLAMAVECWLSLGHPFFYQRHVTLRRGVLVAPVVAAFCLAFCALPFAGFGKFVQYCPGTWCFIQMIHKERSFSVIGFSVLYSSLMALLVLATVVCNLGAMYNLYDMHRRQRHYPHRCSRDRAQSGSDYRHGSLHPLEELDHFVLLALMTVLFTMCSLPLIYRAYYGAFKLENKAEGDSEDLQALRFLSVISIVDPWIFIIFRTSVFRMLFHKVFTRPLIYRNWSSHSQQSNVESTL
Outline: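 CHO-mDP cells were seeded at 1×10^5 cells/well and grown 2 days. They were preincubated about 10 min at 37 °C in MEM with 2 µM diclofenac, then about 10 min in MEM with 0.1% BSA, 1 mM IBMX and 2 µM diclofenac. Test compounds at various concentrations plus 10 nM PGD2 were then added for 10 min at 37 °C. Reactions were stopped with 10% TCA, extracted with tri-n-octylamine/chloroform, and cAMP was measured by EIA.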

[2] = molecular target: T1, Prostaglandin D2 receptor; experiment: Displacement of [3H]PGD2 from mouse prostanoid DP receptor expressed in CHO cells after 20 mins by liquid scintillation counting
[3] = molecular target: Prostaglandin E2 receptor EP2 subtype (Mus musculus, UniProt Q62053); experiment: Displacement of [3H]PGE2 from mouse prostaglandin EP2 receptor expressed in CHO cells after 60 mins by liquid scintillation counting; type: cell-based
Sequence of Prostaglandin E2 receptor EP2 subtype (Q62053 whole entry): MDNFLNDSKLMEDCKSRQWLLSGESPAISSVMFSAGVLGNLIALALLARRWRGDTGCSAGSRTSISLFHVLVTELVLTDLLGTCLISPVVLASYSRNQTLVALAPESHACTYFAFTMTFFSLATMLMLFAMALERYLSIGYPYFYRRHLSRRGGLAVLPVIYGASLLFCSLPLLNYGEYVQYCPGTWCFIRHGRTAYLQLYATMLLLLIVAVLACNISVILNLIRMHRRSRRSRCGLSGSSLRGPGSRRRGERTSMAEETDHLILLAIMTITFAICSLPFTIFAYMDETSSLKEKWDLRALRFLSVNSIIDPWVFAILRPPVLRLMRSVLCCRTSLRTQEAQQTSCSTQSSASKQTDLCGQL
Outline: (§1)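 Membranes came from CHO cells stably expressing mEP1, EP2, EP3 or EP4. They were incubated with 2.5 nM [3H]PGE2 and graded test concentrations in 10 mM KH2PO4–KOH (1 mM EDTA, 10 mM MgCl2, 100 mM NaCl, pH 6.0) at room temperature, 20 min for EP1 and 60 min for EP2–4. Reactions were filtered on GF/B, washed with ice-cold buffer, and counted by scintillation. IC50 came by regression, with Ki via Cheng–Prusoff.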

[4] = molecular target: T2, Prostaglandin E2 receptor EP3 subtype (Mus musculus, UniProt P30557); experiment: Displacement of [3H]PGE2 from mouse prostaglandin EP3alpha receptor expressed in CHO cells after 60 mins by liquid scintillation counting; type: cell-based; outline: as §1
T2 sequence (P30557 whole entry): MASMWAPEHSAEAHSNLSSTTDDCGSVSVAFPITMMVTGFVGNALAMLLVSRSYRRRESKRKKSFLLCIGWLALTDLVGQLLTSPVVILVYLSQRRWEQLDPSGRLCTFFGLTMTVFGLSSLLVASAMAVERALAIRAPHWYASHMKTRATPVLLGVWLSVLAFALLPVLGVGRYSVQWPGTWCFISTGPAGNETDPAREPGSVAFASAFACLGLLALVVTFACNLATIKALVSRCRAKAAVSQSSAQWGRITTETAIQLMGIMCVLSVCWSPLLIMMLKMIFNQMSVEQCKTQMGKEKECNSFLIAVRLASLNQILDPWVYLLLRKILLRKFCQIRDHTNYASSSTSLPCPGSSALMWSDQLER

[5] = molecular target: Prostaglandin E2 receptor EP4 subtype (Mus musculus, UniProt P32240); experiment: Displacement of [3H]PGE2 from mouse prostaglandin EP4 receptor expressed in CHO cells after 60 mins by liquid scintillation counting; type: cell-based; outline: as §1
Sequence of Prostaglandin E2 receptor EP4 subtype (P32240 whole entry): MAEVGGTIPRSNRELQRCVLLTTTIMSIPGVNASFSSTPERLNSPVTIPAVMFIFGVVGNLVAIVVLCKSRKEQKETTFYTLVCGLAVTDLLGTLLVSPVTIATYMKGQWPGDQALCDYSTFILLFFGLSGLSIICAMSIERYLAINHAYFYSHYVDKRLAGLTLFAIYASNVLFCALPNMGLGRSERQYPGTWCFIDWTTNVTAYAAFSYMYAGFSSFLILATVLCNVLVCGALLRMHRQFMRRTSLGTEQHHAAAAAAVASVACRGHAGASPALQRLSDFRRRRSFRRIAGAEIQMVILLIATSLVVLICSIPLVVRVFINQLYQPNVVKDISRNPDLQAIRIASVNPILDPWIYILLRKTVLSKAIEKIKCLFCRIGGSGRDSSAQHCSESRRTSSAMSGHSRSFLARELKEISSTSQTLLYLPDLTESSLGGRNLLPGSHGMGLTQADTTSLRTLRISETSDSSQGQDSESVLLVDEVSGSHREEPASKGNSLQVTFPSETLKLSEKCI

[6] = molecular target: Prostaglandin F2-alpha receptor (Mus musculus, UniProt P43117); experiment: Displacement of [3H]PGF2alpha from mouse prostanoid FP receptor expressed in CHO cells after 60 mins by liquid scintillation counting; type: cell-based
Sequence of Prostaglandin F2-alpha receptor (P43117 whole entry): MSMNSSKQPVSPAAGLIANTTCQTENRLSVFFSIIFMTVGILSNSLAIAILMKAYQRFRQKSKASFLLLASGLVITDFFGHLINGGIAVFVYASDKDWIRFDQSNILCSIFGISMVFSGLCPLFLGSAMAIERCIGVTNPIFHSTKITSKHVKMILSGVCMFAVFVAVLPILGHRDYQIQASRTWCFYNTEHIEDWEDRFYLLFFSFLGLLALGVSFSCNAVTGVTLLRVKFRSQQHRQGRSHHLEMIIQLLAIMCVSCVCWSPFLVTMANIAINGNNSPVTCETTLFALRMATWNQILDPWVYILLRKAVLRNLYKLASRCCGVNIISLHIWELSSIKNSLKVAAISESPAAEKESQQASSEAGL
Outline: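 CHO-mFP membranes were incubated with 2.5 nM [3H]PGF2α and varied test concentrations in 10 mM KH2PO4–KOH, 1 mM EDTA, 10 mM MgCl2, 100 mM NaCl, pH 6.0, for 60 min at room temperature. Samples were then filtered on GF/B, washed with ice-cold phosphate/NaCl buffer, and counted by scintillation. IC50 came from the regression curve, and Ki = IC50/(1+[L]/Kd).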

[7] = molecular target: T3, Prostaglandin E2 receptor EP1 subtype (Mus musculus, UniProt P35375); experiment: Displacement of [3H]PGE2 from mouse prostaglandin EP1 receptor expressed in CHO cells after 20 mins by liquid scintillation counting
T3 sequence (P35375 whole entry): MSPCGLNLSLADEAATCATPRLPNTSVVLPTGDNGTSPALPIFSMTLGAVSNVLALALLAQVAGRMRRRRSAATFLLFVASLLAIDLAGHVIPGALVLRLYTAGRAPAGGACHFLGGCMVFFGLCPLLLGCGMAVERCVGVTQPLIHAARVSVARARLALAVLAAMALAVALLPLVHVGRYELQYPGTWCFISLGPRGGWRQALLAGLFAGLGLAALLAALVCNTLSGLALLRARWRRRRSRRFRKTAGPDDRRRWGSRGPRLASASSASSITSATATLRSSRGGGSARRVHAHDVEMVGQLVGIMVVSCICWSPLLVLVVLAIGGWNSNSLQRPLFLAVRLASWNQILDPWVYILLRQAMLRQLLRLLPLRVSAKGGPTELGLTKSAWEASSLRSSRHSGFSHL

Prostacyclin receptor = Prostacyclin receptor (Homo sapiens, UniProt P43119); experiment: Displacement of [3H]Iloprost from human prostanoid IP receptor expressed in CHO cells after 30 mins by liquid scintillation counting
Sequence of Prostacyclin receptor (P43119 whole entry): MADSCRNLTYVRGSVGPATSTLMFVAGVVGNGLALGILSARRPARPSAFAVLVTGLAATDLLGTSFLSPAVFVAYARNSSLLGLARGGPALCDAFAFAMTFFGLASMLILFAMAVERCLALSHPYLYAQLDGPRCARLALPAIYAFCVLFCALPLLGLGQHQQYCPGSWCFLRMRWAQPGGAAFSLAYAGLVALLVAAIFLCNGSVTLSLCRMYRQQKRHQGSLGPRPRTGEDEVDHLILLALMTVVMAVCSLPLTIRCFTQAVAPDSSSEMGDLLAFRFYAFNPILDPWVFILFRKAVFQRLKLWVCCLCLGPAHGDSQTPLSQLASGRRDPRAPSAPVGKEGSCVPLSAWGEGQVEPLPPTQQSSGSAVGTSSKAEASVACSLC

Thromboxane A2 receptor = molecular target: T4, Thromboxane A2 receptor (Homo sapiens, UniProt P21731); experiment: Displacement of [3H]-SQ29548 from human prostanoid TP receptor expressed in CHO cells after 30 mins by liquid scintillation counting
T4 sequence (P21731 whole entry): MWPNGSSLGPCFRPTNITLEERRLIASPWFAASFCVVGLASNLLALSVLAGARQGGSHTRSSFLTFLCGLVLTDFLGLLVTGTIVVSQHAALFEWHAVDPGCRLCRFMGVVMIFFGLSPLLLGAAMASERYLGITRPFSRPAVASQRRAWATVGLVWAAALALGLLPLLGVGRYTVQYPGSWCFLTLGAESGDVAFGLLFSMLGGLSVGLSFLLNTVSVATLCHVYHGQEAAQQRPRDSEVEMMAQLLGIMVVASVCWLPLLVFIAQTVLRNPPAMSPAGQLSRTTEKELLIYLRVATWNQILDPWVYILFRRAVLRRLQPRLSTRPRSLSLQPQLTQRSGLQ

[8] = molecular target: T3, Prostaglandin E2 receptor EP1 subtype; experiment: Displacement of [3H]PGE2 from mouse prostaglandin EP1 receptor expressed in CHO cells after 60 mins by liquid scintillation counting; type: cell-based
[9] = AUC (infinity) in rat at 1 mg/kg, iv; type: ADME, organism-based; set-up: time infinity, dose 1 mg/kg, route intravenous; conditions: plasma
Outline: (§2)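 Fasted male rats (n = 3) received 1 mg/kg iv or 10 mg/kg po. Jugular vein blood was drawn with a heparinized syringe at pre-dose and 2 (iv only), 5, 15 and 30 min, and 1, 2, 4, 6 and 8 h. Plasma was obtained by centrifugation at 4 °C and stored at −80 °C. AUC, Cmax, T1/2, Vss and CL came from the plasma concentration–time course. BA was derived from dose-normalized AUCpo/AUCiv.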

[10] = AUC (infinity) in rat at 10 mg/kg, po; type: ADME, organism-based; set-up: time infinity, dose 10 mg/kg, route oral; conditions: plasma; outline: as §2
[11] = Total clearance in rat at 1 mg/kg, iv; type: ADME, organism-based; set-up: dose 1 mg/kg, route intravenous; conditions: in vivo; outline: as §2
[12] = Cmax in rat at 10 mg/kg, po; type: ADME, organism-based; set-up: dose 10 mg/kg, route oral; conditions: in vivo; outline: as §2
[13] = Half life in rat at 1 mg/kg, iv; type: ADME, organism-based; set-up: dose 1 mg/kg, route intravenous; conditions: in vivo; outline: as §2
[14] = Half life in rat at 10 mg/kg, po; type: ADME, organism-based; set-up: dose 10 mg/kg, route oral; conditions: in vivo; outline: as §2
[15] = Volume of distribution at steady state in rat at 1 mg/kg, iv; type: ADME, organism-based; set-up: dose 1 mg/kg, route intravenous; conditions: in vivo, read-out: Vdss; outline: as §2
[16] = Oral bioavailability in rat at 10 mg/kg; type: ADME, organism-based; conditions: in vivo; outline: as §2

Row | SMILES | IC50 [1] | Ki [2] | other results
1 | Cc1cc(OC[C@@H]2CN(C)c3ccccc3O2)ccc1C(=O)Nc1cc(F)cc(CC(=O)O)c1 | 5.6 nM | 7.4 nM | –
2 | COc1ccc(NC(=O)c2ccc(OC[C@@H]3CN(C)c4ccccc4O3)cc2C)cc1CC(=O)O | 20 nM | 24 nM | –
3 | Cc1ccc(CC(=O)O)cc1NC(=O)c1ccc(OC[C@@H]2CN(C)c3ccccc3O2)cc1Cl | 6 nM | 26 nM | –
4 | CN1C[C@@H](COc2ccc(C(=O)Nc3cc(CC(=O)O)ccc3F)c(Cl)c2)Oc2ccccc21 | 7.4 nM | 17 nM | Ki [8]: > 10000 nM; Ki [3]: 22 nM; Ki [4]: > 10000 nM; Ki [5]: > 10000 nM; Ki [6]: > 10000 nM; Ki (Prostacyclin receptor): > 10000 nM; Ki (Thromboxane A2 receptor): > 10000 nM
5 | CN1C[C@@H](COc2ccc(C(=O)Nc3ccc(F)c(CC(=O)O)c3)c(Cl)c2)Oc2ccccc21 | 50 nM | 25 nM | –
6 | COc1ccc(NC(=O)c2ccc(OC[C@@H]3CN(C)c4ccccc4O3)cc2Cl)cc1CC(=O)O | 41 nM | 36 nM | –
7 | Cc1cc2c(CC(=O)O)cccc2n1C(=O)c1ccc(OC[C@@H]2CN(C)c3ccccc3O2)cc1 | – | – | AUC(0-inf) [9]: 7200 ng·h/mL; AUC(0-inf) [10]: 24300 ng·h/mL; clearance [11]: 2.4 mL/min/kg; Cmax [12]: 3500 ng/mL; half-life [13]: 9.8 h; half-life [14]: 5.4 h; Vd [15]: 1.8 L/kg; bioavailability [16]: 34%

The remaining compounds from weak to strong by IC50 [1], led by results:

Row | IC50 [1] | Ki [2] | SMILES | other results
8 | 5.4 nM | 12 nM | Cc1cc(CC(=O)O)cc(NC(=O)c2ccc(OC[C@@H]3CN(C)c4ccccc4O3)cc2Cl)c1 | –
9 | 4.3 nM | 13 nM | CN1C[C@@H](COc2ccc(C(=O)Nc3cc(CC(=O)O)ccc3Cl)c(Cl)c2)Oc2ccccc21 | Ki [3]: 44 nM; Ki [4]: > 10000 nM; Ki [5]: > 10000 nM; Ki [6]: > 10000 nM; Ki [7]: 6600 nM; Ki (Prostacyclin receptor): 1600 nM; Ki (Thromboxane A2 receptor): > 10000 nM
10 | 3.9 nM | 17 nM | Cc1ccc(NC(=O)c2ccc(OC[C@@H]3CN(C)c4ccccc4O3)cc2Cl)cc1CC(=O)O | –
11 | 1.8 nM | 19 nM | Cc1cc(OC[C@@H]2CN(C)c3ccccc3O2)ccc1C(=O)Nc1cc(CC(=O)O)ccc1F | –
12 | 1.2 nM | 15 nM | Cc1cc(OC[C@@H]2CN(C)c3ccccc3O2)ccc1C(=O)Nc1ccc(F)c(CC(=O)O)c1 | –

From ChEMBL document CHEMBL1817571, “Design and synthesis of new prostaglandin D₂ receptor antagonists” (Bioorg Med Chem, 2011)
